# Data taken from ChEMBL document CHEMBL1126988, “Quinolone antibacterials containing the new 7-[3-(1-aminoethyl)-1- pyrrolidinyl] side chain: the effects of the 1-aminoethyl moiety and its stereochemical configurations on potency and in vivo efficacy” (J Med Chem, 1993).
# What was measured:
# [1] = system: Escherichia coli; assay: Antibacterial activity in vitro against Escherichia coli Vogel; type: functional
# Outline: (§1)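 Standard microtitration broth assay against a panel of 10 Gram-positive and Gram-negative organisms. MIC read in µg/mL and averaged over multiple experiments.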
# [2] = system: Escherichia coli; assay: Antibacterial activity against Escherichia coli Vogel after oral administration in mouse; type: functional; details: for ED50: Escherichia coli, po, read-out: PD50
# [3] = system: Escherichia coli; assay: Antibacterial activity against Escherichia coli Vogel after subcutaneous administration in mouse; type: functional; details: for ED50: Escherichia coli, sc, read-out: PD50
# [4] = system: Enterobacter cloacae; assay: Minimum inhibitory concentration in vitro against Enterobacter cloacae MA 2646; type: functional
# [5] = system: Enterococcus faecalis; assay: Minimum inhibitory concentration was evaluated in vitro against Enterococcus faecalis MGH-2; type: functional; outline: as §1
# [6] = system: Klebsiella pneumoniae; assay: Minimum inhibitory concentration was evaluated in vitro against Klebsiella pneumoniae MGH2; type: functional; outline: as §1
# [7] = species: Mus musculus; assay: Compounds were evaluated for phototoxicity no-effect dose in mouse; type: functional
# Outline: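 Depilated female CD-1 mice, five per dose plus controls. Animals are dosed orally and then exposed daily to UV-A (320–400 nm) for 3 h, for up to 4 days or until a definite positive response. Redness or erythema relative to controls, read 24 h after irradiation, counts as positive. Reported as the highest dose with no effect (mg/kg).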
# [8] = system: Providencia rettgeri; assay: Minimum inhibitory concentration was evaluated in vitro against Providencia rettgeri M1771; type: functional; outline: as §1
# [9] = system: Pseudomonas aeruginosa; assay: Minimum inhibitory concentration was evaluated in vitro against Pseudomonas aeruginosa UI-18; type: functional; outline: as §1
# [10] = system: Staphylococcus aureus; assay: Minimum inhibitory concentration was evaluated in vitro against Staphylococcus aureus H 228; type: functional; outline: as §1
# [11] = system: Staphylococcus aureus; assay: Minimum inhibitory concentration was evaluated in vitro against Staphylococcus aureus UC 76; type: functional; outline: as §1
# [12] = system: Streptococcus pneumoniae; assay: Minimum inhibitory concentration was evaluated in vitro against Streptococcus pneumoniae SV-1; type: functional; outline: as §1
# [13] = system: Streptococcus pyogenes; assay: Antibacterial activity measured as mouse protection against Streptococcus pyogenes C 203 after subcutaneous administration; type: functional; details: for ED50: Streptococcus pyogenes, C 203, sc, read-out: PD50
# [14] = Clonogenic cytotoxicity against hamster V-79 cells; type: functional, Cricetulus griseus, V79
# Outline: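 Chinese hamster V-79 cells grown overnight, then drug-treated for 3 h at 37 °C. Medium is replaced with fresh medium and cells are incubated 5 days to allow colony formation. IC50 (µg/mL) is the concentration inhibiting colony formation by 50% relative to control.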
# [15] = system: Streptococcus pyogenes; assay: Compounds were evaluated in vivo for antibacterial activity for mouse protection against Streptococcus pyogenes C 203 after oral administration; type: functional; details: for ED50: Streptococcus pyogenes, C 203, po, read-out: PD50
# [16] = system: Streptococcus pyogenes; assay: Minimum inhibitory concentration was evaluated in vitro against Streptococcus pyogenes C 203; type: functional; outline: as §1
# [17] = Escherichia coli, read-out: MIC
# [18] = Enterobacter cloacae, read-out: MIC
# [19] = Enterococcus faecalis, read-out: MIC
# [20] = Klebsiella pneumoniae, read-out: MIC
# [21] = Providencia rettgeri, read-out: MIC
# [22] = Pseudomonas aeruginosa, read-out: MIC
# [23] = Staphylococcus aureus, read-out: MIC
# [24] = Streptococcus pneumoniae, read-out: MIC
# [25] = Streptococcus pyogenes, read-out: MIC
Compound,"MIC [1, 17] [µg/mL]",ED50 [2] [mg/kg],ED50 [3] [mg/kg],"MIC [4, 18] [µg/mL]","MIC [5, 19] [µg/mL]","MIC [6, 20] [µg/mL]",Dose [7] [mg/kg],"MIC [8, 21] [µg/mL]","MIC [9, 22] [µg/mL]","MIC [10, 23] [µg/mL]","MIC [11, 23] [µg/mL]","MIC [12, 24] [µg/mL]",ED50 [13] [mg/kg],Cytotoxicity [14] [µg/mL],ED50 [15] [mg/kg],"MIC [16, 25] [µg/mL]",also measured
CNC(C)C1CCN(c2nc3c(cc2F)c(=O)c(C(=O)O)cn3-c2ccc(F)cc2F)C1 (racemic),0.4,6,2,0.8,0.2,0.8,>100,1.6,3.1,0.1,0.025,0.025,1,310,4,0.05,
CN[C@H](C)[C@H]1CCN(c2c(F)cc3c(=O)c(C(=O)O)cn(C4CC4)c3c2C(F)(F)F)C1 (mixture of isomers),0.4,4,2,0.4,0.1,0.8,>100,0.8,3.1,0.025,0.013,0.013,0.3,130,0.8,0.013,
Nc1c(F)c(N2CCC(N)C2)c(F)c2c1c(=O)c(C(=O)O)cn2C1CC1 (configuration not stated),0.006,1,0.3,0.013,0.025,0.006,55,0.025,0.05,0.013,0.006,0.006,8,15,28,0.025,
CC(N)C1CCN(c2c(F)cc3c(=O)c(C(=O)O)cn(C4CC4)c3c2C(F)(F)F)C1 (racemic),,,,,,,>100,,,,,,,19,,,MIC [1]: 0.2 µg/mL; MIC [4]: 0.2 µg/mL; MIC [5]: 0.025 µg/mL; MIC [6]: 0.2 µg/mL; MIC [8]: 0.4 µg/mL; MIC [9]: 1.6 µg/mL; MIC [10]: 0.013 µg/mL; MIC [11]: 0.006 µg/mL; MIC [12]: 0.006 µg/mL; PD50 [13]: 0.3 mg/kg; PD50 [15]: 0.7 mg/kg; MIC [16]: 0.006 µg/mL
CCN[C@H](C)[C@@H]1CCN(c2nc3c(cc2F)c(=O)c(C(=O)O)cn3C2CC2)C1,0.1,7,6,0.4,0.05,0.2,,1.6,1.6,0.05,0.025,0.025,4,87,6,0.05,
CN[C@H](C)[C@@H]1CCN(c2c(F)c(N)c3c(=O)c(C(=O)O)cn(C4CC4)c3c2F)C1,0.05,,,0.05,0.013,0.1,<30,0.2,0.8,0.006,0.003,0.006,,24,,0.006,
CNCC1CCN(c2c(F)c(N)c3c(=O)c(C(=O)O)cn(C4CC4)c3c2F)C1 (configuration not stated),0.025,8,1,0.05,0.025,0.05,>100,0.2,0.4,0.013,0.006,0.003,,7.8,,0.003,
CCN[C@H](C)[C@H]1CCN(c2c(F)c(N)c3c(=O)c(C(=O)O)cn(C4CC4)c3c2F)C1 (racemic),0.025,2,1,0.025,0.013,0.05,,0.1,0.8,0.003,0.003,0.003,0.3,42,0.3,0.003,
C[C@@H](N)[C@@H]1CCN(c2c(F)c(N)c3c(=O)c(C(=O)O)cn(C4CC4)c3c2F)C1,0.025,,0.7,0.025,0.006,0.025,,0.05,0.4,0.003,0.003,0.006,0.2,<7.8,2,0.006,PD50 [2]: 4 mg/kg
NC1CCN(c2c(F)cc3c(=O)c(C(=O)O)cn(C4CC4)c3c2C(F)(F)F)C1 (configuration not stated),0.1,3,1,0.1,,,>100,,,0.2,,,22,250,,,
CCn1cc(C(=O)O)c(=O)c2cc(F)c(N3CCC(C(C)N)C3)c(OC)c21 (racemic),0.05,9,3,0.1,0.006,0.1,,0.1,0.8,0.006,0.003,0.003,0.2,19,3,0.003,
CCN[C@H](C)[C@@H]1CCN(c2c(F)c(N)c3c(=O)c(C(=O)O)cn(C4CC4)c3c2F)C1,0.05,,,0.1,0.025,0.1,,0.2,1.6,0.006,0.003,0.003,0.5,15,1,0.003,
CCN[C@@H](C)[C@@H]1CCN(c2nc3c(cc2F)c(=O)c(C(=O)O)cn3C2CC2)C1,,,,,,,,,,,,,,,,,MIC [1]: 0.2 µg/mL; PD50 [2]: 3 mg/kg; PD50 [3]: 1 mg/kg; MIC [4]: 0.2 µg/mL; MIC [5]: 0.2 µg/mL; MIC [6]: 0.4 µg/mL; MIC [8]: 1.6 µg/mL; MIC [9]: 3.1 µg/mL; MIC [10]: 0.2 µg/mL; MIC [11]: 0.1 µg/mL; MIC [12]: 0.1 µg/mL; PD50 [13]: 9 mg/kg; PD50 [15]: 15 mg/kg; MIC [16]: 0.4 µg/mL
CNCC1CCN(c2nc3c(cc2F)c(=O)c(C(=O)O)cn3C2CC2)C1 (configuration not stated),0.1,3,1,0.2,0.2,0.2,,0.4,0.8,0.2,0.025,0.025,7,,21,0.05,
COc1c(N2CC[C@@H]([C@@H](C)N)C2)c(F)cc2c(=O)c(C(=O)O)cn(C3CC3)c12,0.05,,,0.05,0.025,0.1,,0.2,0.8,0.025,0.003,0.013,1,41,6,0.013,
CCn1cc(C(=O)O)c(=O)c2cc(F)c(N3CCC(CN)C3)c(F)c21 (configuration not stated),0.1,90,1,0.2,0.1,0.4,,0.4,0.4,0.1,0.1,0.1,5,,100,0.05,
CNC(C)C1CCN(c2cc3c(c(N)c2F)c(=O)c(C(=O)O)cn3C2CC2)C1 (racemic),0.1,,,0.1,0.025,0.2,>100,0.4,1.6,0.05,0.006,0.013,1,290,8,0.025,
CCn1cc(C(=O)O)c(=O)c2cc(F)c(N3CCC(C(C)NC)C3)c(OC)c21 (racemic),0.2,22,4,0.8,0.025,0.2,,0.4,1.6,0.025,0.003,0.013,0.3,,2,0.013,
